Experimental data taken from ChEMBL document CHEMBL1124839, “5-Hydroxytryptamine (5-HT3) receptor antagonists. 3. Ortho-substituted phenylureas” (J Med Chem, 1990).

The compounds below were run against Serotonin 3 (5-HT3) receptor (Rattus norvegicus) (UniProt P35563+Q9JJ16) (assay: In vivo 5-hydroxytryptamine 3 receptor (5-HT 3 receptor) antagonistic activity expressed as ability to inhibit Bezold-Jarich reflex evoked by 5-HT in rats).
Type: functional, organism-based
How it was run: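 Male rats (260-290 g) anesthetized with urethane (1.25 g/kg ip), with blood pressure and heart rate recorded. A submaximal 5-HT dose (6 µg/kg iv) was given repeatedly, and the heart-rate change was quantified. Compound was given iv before 5-HT. ID50 is the dose reducing the 5-HT-evoked response to 50% of the control response.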

Row | Structure (SMILES) | ID50 [µg/kg]
1 | COCc1ccccc1NC(=O)NC1CC2CCC(C1)N2C (configuration not stated) | 13.4
2 | COc1ccc([N+](=O)[O-])cc1NC(=O)NC1CC2CCC(C1)N2C (configuration not stated) | > 10
3 | COc1ccccc1NC(=O)OC1CC2CCC(C1)N2C (configuration not stated) | 2.4
4 | COC(=O)c1ccccc1NC(=O)NC1CC2CCC(C1)N2C (configuration not stated) | 2.1
5 | CSc1ccccc1NC(=O)NC1CC2CCC(C1)N2C (configuration not stated) | 12.7
6 | CN1C2CCC1CC(NC(=O)Nc1ccccc1Oc1ccccc1)C2 (configuration not stated) | 5.4
7 | CN1C2CCC1CC(NC(=O)Nc1ccccc1O)C2 (configuration not stated) | 11.6
8 | CCOC(=O)c1ccccc1NC(=O)NC1CC2CCC(C1)N2C (configuration not stated) | 5.2
9 | CN1C2CCC1CC(NC(=O)Nc1ccccc1S(=O)(=O)N(C)C)C2 (configuration not stated) | 2.2
10 | C=CCOc1ccccc1NC(=O)NC1CC2CCC(C1)N2C (configuration not stated) | 2.6
11 | CCOc1ccccc1NC(=O)NC1CC2CCC(C1)N2C (configuration not stated) | 3.1

Second part, the compound after the results:

Row | ID50 [µg/kg] | Structure (SMILES)
12 | 9.8 | CCCOc1ccccc1NC(=O)NC1CC2CCC(C1)N2C (configuration not stated)
13 | > 10 | COc1ccc(NC(=O)NC2CC3CCC(C2)N3C)c(OC)c1 (configuration not stated)
14 | 2.5 | COc1ccccc1NC(=O)NC1CC2CCC(C1)N2C (configuration not stated)
15 | 8.3 | CCCCOc1ccccc1NC(=O)NC1CC2CCC(C1)N2C (configuration not stated)
16 | > 10 | COc1ccc(OC)c(NC(=O)NC2CC3CCC(C2)N3C)c1 (configuration not stated)
17 | > 10 | CN1C2CCC1CC(NC(=O)Nc1ccccc1OC(C)(C)C)C2 (configuration not stated)
18 | > 10 | CN(C)C(=O)c1ccccc1NC(=O)NC1CC2CCC(C1)N2C (configuration not stated)
19 | > 10 | COc1cc(F)ccc1NC(=O)NC1CC2CCC(C1)N2C (configuration not stated)
20 | > 10 | COc1ccc(C)cc1NC(=O)NC1CC2CCC(C1)N2C (configuration not stated)
21 | 5.2 | CN1C2CCC1CC(NC(=O)Nc1ccccc1OCc1ccccc1)C2 (configuration not stated)
22 | 2.7 | CCC(C)Oc1ccccc1NC(=O)NC1CC2CCC(C1)N2C (configuration not stated)
23 | > 100 | COc1ccccc1NC(=O)NC1CC2CCCC(C1)N2C (stereo in doubt; 11c)
24 | 4.2 | CC(C)Oc1ccccc1NC(=O)NC1CC2CCC(C1)N2C (configuration not stated)
25 | 7.5 | COc1ccccc1NC(=O)NC1CC2CCCC(C1)N2C (stereo in doubt; 6c)
26 | > 10 | COc1ccc(O)cc1NC(=O)NC1CC2CCC(C1)N2C (configuration not stated)
27 | 7 | COc1ccc(F)cc1NC(=O)NC1CC2CCC(C1)N2C (configuration not stated)
